According to ChEMBL document CHEMBL2380260, “Structure-activity relationship of N,N'-disubstituted pyrimidinetriones as Ca(V)1.3 calcium channel-selective antagonists for Parkinson's disease” (J Med Chem, 2013):

Assays:
[1] = molecular target: Voltage-dependent L-type calcium channel subunit alpha-1C (Oryctolagus cuniculus, UniProt P15381); experiment: Antagonist activity at rabbit CaV1.2alpha1C transfected in HEK293 cells by FLIPR assay; format: cell-based
Procedure, shortened: (§1)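 HEK293 cells stably expressing the L-type channel (rat CaV1.3 α1D with all alternative splice sites, or rabbit CaV1.2 α1C), each co-expressed with rat β3 and α2δ-1 subunits. Cells plated at 4 × 10⁴ cells/well and cultured in DMEM with 10% FBS for 4 days. Calcium influx read by Fluo-8 no-wash dye fluorescence on FLIPR Tetra. IC50 from triplicate percent-inhibition data fitted to a one-site sigmoidal model.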

[2] = molecular target: Voltage-dependent L-type calcium channel subunit alpha-1D (Rattus norvegicus, UniProt P27732); experiment: Antagonist activity at rat CaV1.3alpha1D transfected in HEK293 cells by FLIPR assay; format: cell-based; procedure, shortened: as §1
[3] = Selectivity ratio of IC50 for rabbit CaV1.2alpha1C to IC50 for rat CaV1.3alpha1D
Procedure, shortened: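 Selectivity is defined as […] the ratio of the CaV1.2 IC50 to the CaV1.3 IC50. Both IC50s come from the Fluo-8 FLIPR calcium influx assay in stably transfected HEK293 cells, each run in triplicate and fitted to a one-site sigmoidal model.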

Sequence of Voltage-dependent L-type calcium channel subunit alpha-1D (P27732 whole entry): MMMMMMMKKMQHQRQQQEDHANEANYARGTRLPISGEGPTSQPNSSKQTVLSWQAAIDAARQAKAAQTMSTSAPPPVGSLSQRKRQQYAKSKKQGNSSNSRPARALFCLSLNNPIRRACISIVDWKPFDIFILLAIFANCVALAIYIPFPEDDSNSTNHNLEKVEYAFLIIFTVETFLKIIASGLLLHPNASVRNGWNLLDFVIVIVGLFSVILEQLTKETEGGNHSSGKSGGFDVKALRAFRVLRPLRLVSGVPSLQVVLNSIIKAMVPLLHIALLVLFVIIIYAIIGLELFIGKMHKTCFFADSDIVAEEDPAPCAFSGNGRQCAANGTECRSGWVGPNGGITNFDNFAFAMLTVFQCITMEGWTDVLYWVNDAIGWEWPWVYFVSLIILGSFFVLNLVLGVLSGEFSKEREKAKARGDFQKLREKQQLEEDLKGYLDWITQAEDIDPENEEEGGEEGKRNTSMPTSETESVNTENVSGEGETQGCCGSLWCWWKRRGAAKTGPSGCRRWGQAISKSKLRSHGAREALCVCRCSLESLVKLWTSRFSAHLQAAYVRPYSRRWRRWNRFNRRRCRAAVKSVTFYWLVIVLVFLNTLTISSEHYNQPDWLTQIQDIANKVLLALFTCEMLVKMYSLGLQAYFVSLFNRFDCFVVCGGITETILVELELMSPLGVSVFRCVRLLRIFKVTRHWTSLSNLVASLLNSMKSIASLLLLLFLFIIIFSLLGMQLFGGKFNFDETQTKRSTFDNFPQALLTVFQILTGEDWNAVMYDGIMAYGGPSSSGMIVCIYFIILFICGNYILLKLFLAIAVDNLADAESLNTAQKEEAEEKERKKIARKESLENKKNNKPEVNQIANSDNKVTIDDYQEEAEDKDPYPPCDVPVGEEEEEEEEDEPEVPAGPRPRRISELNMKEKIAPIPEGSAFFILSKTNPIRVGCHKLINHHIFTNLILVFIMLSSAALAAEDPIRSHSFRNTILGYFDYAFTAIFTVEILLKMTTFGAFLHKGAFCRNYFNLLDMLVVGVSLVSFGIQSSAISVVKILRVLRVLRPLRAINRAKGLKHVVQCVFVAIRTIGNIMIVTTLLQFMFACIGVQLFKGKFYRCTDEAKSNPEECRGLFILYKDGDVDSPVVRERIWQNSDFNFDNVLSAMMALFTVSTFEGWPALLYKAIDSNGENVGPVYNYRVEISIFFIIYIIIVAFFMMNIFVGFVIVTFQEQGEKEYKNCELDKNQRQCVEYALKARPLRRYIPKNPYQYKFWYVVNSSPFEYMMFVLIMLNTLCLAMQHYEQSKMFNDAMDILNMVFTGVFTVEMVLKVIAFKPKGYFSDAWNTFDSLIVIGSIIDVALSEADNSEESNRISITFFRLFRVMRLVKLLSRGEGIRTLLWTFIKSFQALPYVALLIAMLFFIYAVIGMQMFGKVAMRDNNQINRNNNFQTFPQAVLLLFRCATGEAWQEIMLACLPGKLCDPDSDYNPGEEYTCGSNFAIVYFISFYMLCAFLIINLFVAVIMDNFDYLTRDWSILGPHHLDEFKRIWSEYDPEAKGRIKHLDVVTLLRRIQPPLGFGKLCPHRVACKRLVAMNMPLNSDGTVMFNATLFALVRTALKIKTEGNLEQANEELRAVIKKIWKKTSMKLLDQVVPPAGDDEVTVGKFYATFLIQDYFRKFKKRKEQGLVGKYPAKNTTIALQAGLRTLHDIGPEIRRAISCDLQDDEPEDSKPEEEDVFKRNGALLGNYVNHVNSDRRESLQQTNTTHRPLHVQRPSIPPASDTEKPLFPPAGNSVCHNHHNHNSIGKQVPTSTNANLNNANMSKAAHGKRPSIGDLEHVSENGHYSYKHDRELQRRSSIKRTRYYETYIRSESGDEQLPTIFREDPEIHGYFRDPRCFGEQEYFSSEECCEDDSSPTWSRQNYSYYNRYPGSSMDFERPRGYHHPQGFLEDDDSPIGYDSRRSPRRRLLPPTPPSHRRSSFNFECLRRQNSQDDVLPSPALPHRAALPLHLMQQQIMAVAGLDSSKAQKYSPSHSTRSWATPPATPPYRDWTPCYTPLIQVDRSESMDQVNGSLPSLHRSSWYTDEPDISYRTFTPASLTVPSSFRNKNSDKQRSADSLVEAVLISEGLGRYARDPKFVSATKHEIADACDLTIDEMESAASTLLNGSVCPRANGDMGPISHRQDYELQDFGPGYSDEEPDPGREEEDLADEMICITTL
Sequence of Voltage-dependent L-type calcium channel subunit alpha-1C (P15381 whole entry, canonical isoform): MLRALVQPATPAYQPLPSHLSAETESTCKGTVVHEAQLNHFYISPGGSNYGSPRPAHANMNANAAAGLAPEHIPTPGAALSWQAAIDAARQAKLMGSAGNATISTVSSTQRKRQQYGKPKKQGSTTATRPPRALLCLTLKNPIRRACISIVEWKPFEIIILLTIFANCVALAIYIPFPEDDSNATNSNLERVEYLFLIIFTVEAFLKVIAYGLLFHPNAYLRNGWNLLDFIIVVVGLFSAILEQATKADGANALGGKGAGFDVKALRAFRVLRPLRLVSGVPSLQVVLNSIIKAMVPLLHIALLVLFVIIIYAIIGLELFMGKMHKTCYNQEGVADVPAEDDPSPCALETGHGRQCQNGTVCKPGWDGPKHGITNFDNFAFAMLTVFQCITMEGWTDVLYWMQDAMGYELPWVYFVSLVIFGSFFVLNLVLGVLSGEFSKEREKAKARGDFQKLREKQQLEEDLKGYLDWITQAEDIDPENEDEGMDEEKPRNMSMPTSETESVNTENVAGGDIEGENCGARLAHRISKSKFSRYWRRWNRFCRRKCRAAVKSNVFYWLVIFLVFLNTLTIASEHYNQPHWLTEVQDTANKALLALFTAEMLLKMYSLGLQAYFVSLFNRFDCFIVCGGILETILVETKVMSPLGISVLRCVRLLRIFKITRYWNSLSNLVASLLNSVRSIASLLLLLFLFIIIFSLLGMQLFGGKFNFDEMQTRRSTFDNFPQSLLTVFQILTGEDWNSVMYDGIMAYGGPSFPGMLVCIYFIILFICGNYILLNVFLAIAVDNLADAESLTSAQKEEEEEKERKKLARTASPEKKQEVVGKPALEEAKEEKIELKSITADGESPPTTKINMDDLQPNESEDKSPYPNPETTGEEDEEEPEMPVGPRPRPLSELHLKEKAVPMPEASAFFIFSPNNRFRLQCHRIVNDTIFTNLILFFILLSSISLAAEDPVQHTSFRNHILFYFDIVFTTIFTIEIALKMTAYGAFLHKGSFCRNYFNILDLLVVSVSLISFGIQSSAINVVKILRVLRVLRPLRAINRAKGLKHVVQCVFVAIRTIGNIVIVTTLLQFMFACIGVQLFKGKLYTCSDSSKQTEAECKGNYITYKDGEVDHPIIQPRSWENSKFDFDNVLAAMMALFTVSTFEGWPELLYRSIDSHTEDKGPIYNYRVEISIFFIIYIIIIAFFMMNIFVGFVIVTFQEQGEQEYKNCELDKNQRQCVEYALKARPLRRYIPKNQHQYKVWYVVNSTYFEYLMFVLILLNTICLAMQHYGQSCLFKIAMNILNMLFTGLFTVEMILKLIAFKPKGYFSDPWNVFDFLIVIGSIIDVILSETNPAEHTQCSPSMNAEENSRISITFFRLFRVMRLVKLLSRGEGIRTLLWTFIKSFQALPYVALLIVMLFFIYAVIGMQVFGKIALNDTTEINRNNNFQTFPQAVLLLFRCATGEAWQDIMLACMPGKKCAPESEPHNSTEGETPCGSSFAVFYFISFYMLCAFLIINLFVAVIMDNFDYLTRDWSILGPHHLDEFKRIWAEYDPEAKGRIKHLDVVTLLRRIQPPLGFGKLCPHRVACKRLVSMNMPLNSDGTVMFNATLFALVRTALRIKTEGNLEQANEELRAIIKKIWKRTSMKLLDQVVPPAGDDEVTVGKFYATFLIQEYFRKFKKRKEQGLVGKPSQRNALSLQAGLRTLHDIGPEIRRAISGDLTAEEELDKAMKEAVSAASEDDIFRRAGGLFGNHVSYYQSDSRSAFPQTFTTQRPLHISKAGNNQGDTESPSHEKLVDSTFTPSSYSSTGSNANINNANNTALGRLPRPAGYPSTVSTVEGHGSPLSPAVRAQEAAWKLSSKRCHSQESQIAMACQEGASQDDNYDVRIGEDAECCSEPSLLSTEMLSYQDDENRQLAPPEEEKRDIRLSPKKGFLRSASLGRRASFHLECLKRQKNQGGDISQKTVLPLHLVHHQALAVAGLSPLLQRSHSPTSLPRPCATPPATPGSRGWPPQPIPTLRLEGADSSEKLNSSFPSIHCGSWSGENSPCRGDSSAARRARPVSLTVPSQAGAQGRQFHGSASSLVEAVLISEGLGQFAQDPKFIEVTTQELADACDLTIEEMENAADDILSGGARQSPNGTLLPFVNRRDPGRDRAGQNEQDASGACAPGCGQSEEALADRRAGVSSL

Structure (SMILES)	IC50 [1] [µM]	IC50 [2] [µM]	Ratio IC50 [3]
CC(C)(CN1C(=O)CC(=O)N(C2CC3CCC2C3)C1=O)c1cccc(Cl)c1 (mixture of isomers)	2.8	2.3	
O=C1CC(=O)N(C[C@H]2CCCO2)C(=O)N1CCc1ccc(Cl)cc1	> 100	> 100	
CO[C@H]1CCC[C@@H]1N1C(=O)CC(=O)N(CCc2cccc(Cl)c2)C1=O	34.6	30.3	
O=C1CC(=O)N(C2CCCC2)C(=O)N1CCc1cc(Cl)cc(Cl)c1	3.3	1.4	
CC(Cc1ccc(Cl)cc1)N1C(=O)CC(=O)N(C2CC3CCC2C3)C1=O (racemic)	4.1	3.6	
O=C1CC(=O)N([C@H]2C[C@H]3CC[C@@H]2C3)C(=O)N1CCc1cccc(C(F)(F)F)c1	> 100	3	
CC(C)C(=O)OCC1(N2C(=O)CC(=O)N(CCc3cccc(Cl)c3)C2=O)CCCC1	10.6	11.9	
CC(CN1C(=O)CC(=O)N(C2CCCC2)C1=O)c1cccc(Cl)c1 (stereo not drawn)	20.7	4.2	
O=C1CC(=O)N(C2CCCC2)C(=O)N1CCc1cccc(Cl)c1	> 100	6.3	
C[C@H]1CCCC[C@H]1N1C(=O)CC(=O)N(CCc2cccc(Cl)c2)C1=O	3.7	3.7	
CC1CCC(N2C(=O)CC(=O)N(CCc3cccc(Cl)c3)C2=O)C1 (stereo not drawn)	38	3.7	
CC1(C)CCC[C@@H]1N1C(=O)CC(=O)N(CCc2ccc(Cl)cc2)C1=O	2.3	1.7	
C[C@H]1CCCC[C@H]1N1C(=O)CC(=O)N(CCc2ccc(Cl)cc2)C1=O	8.3	6.1	
C[C@H](C1CCCCC1)N1C(=O)CC(=O)N(CCc2cccc(Cl)c2)C1=O	> 100	9.7	
CC(C)(CN1C(=O)CC(=O)N(C2CCCC2)C1=O)c1cccc(C(F)(F)F)c1	4.2	2.2	
CC1(C)[C@@H]2CC[C@@]1(C)[C@@H](N1C(=O)CC(=O)N(CCc3cccc(Cl)c3)C1=O)C2	> 100	> 100	
O=C1CC(=O)N([C@H]2CCNC2)C(=O)N1CCc1cccc(Cl)c1	> 100	> 100	
O=C1CC(=O)N(C2CCCC2)C(=O)N1CCc1ccc(-c2ccccc2)cc1	5.4	4.4	
C[C@@H]1[C@@H](C)CC[C@@H]1N1C(=O)CC(=O)N(CCc2cccc(Cl)c2)C1=O	13.2	3.09	
COC(=O)C(Cc1ccc(Cl)cc1)N1C(=O)CC(=O)N(C2CCCC2)C1=O (stereo not drawn)	13.4	7.5	
C[C@H]1CCC[C@@H]1N1C(=O)CC(=O)N(CCc2ccc(Cl)cc2)C1=O (racemic)	23	7	
COC(=O)C1(N2C(=O)CC(=O)N(CCc3cccc(Cl)c3)C2=O)CCCC1	33.4	32.7	
O=C1CC(=O)N(C2CC3CCC2C3)C(=O)N1CCc1cccc(C(F)(F)F)c1 (racemic)	100	2.4	
O=C1CC(=O)N(C2CCCc3ccccc32)C(=O)N1C1CCCC1 (stereo not drawn)	20	19.7	
CC(=O)OCC1(N2C(=O)CC(=O)N(CCc3cccc(Cl)c3)C2=O)CCCC1	29.1	39.3	

Structure (SMILES)	IC50 [1] [µM]	IC50 [2] [µM]	Ratio IC50 [3]
CC(C)C(=O)O[C@H]1CCC[C@@H]1N1C(=O)CC(=O)N(CCc2cccc(Cl)c2)C1=O	12.9	13.7	
COC(=O)C1=C(C)NC(=S)N(C(=O)OC(C)C)C1c1cccc([N+](=O)[O-])c1 (stereo not drawn)			< 2
CCC(CC)N1C(=O)CC(=O)N(CCc2cccc(Cl)c2)C1=O	25.5	11.7	
COC(=O)[C@@H](Cc1ccccc1)N1C(=O)CC(=O)N(C2CCCC2)C1=O	44.3	55	
C[C@@H]1[C@@H](N2C(=O)CC(=O)N(CCc3cccc(Cl)c3)C2=O)C[C@H]2C[C@@H]1C2(C)C	> 100	> 100	
CC1CCC(N2C(=O)CC(=O)N(CCc3ccc(Cl)cc3)C2=O)CC1 (stereo not drawn)	30	11	
O=C1CC(=O)N(C2CCCC2)C(=O)N1CCC(c1ccccc1)c1ccccc1	4.7	4.1	
O=C1CC(=O)N(C2CC3CCC2C3)C(=O)N1CCc1cc(Cl)cc(Cl)c1 (racemic)	4.6	2.7	
O=C(O)[C@H]1CC[C@@H](N2C(=O)CC(=O)N(CCc3cccc(Cl)c3)C2=O)C1	> 100	> 100	
O=C1CC(=O)N(C2CCCC2)C(=O)N1Cc1ccc(Cl)cc1	51.7	17.9	
C[C@H]1CCC[C@H]1N1C(=O)CC(=O)N(CCc2ccc(Cl)cc2)C1=O	10	2.8	
CC1(C)[C@@H]2CC[C@@]1(C)[C@@H](N1C(=O)CC(=O)N(CCc3ccc(Cl)cc3)C1=O)C2	> 100	> 100	
CC1(C)[C@@H]2CC[C@H](CN3C(=O)CC(=O)N(CCc4cccc(Cl)c4)C3=O)[C@H]1C2	47	40	
CC(C)c1ccc(CCN2C(=O)CC(=O)N(C3CCCC3)C2=O)cc1	57.6	39	
CC1(C)CCC[C@H]1N1C(=O)CC(=O)N(CCc2cccc(C(F)(F)F)c2)C1=O	3.1	2.7	
CC1CCC(N2C(=O)CC(=O)N(CCc3ccc(Cl)cc3)C2=O)C1 (stereo not drawn)	20.4	9.8	
O=C1CC(=O)N(C2Cc3ccccc3C2)C(=O)N1C1CCCC1	16.4	14.4	
CC1(C)CCC[C@H]1N1C(=O)CC(=O)N(CCc2ccc(Cl)cc2)C1=O	4.8	4.7	
CC1(C)CCC(N2C(=O)CC(=O)N(CCc3cccc(Cl)c3)C2=O)C1 (stereo not drawn)	43	5.6	
CC1(C)[C@@H]2CC[C@H](CN3C(=O)CC(=O)N(CCc4ccc(Cl)cc4)C3=O)[C@H]1C2	> 100	> 100	
C[C@@H]1[C@@H](N2C(=O)CC(=O)N(CCc3ccc(Cl)cc3)C2=O)C[C@H]2C[C@@H]1C2(C)C	28	22	
O=C1CC(=O)N([C@@H]2C[C@@H]3CC[C@H]2C3)C(=O)N1CCc1cccc(C(F)(F)F)c1	76.6	2.1	
CC(=O)O[C@H]1CCC[C@@H]1N1C(=O)CC(=O)N(CCc2cccc(Cl)c2)C1=O	48.1	> 100	
O=C1CC(=O)N([C@H]2C[C@H]3CC[C@@H]2C3)C(=O)N1CCc1ccc(Cl)cc1	100	2.1	
COC(=O)C1=C(C)NC(C)=C(C(=O)OC(C)C)C1c1cccc2nonc12 (stereo not drawn)			< 2

Structure (SMILES)	IC50 [1] [µM]	IC50 [2] [µM]	Ratio IC50 [3]
CC(C)OC(=O)[C@H]1CC[C@@H](N2C(=O)CC(=O)N(CCc3cccc(Cl)c3)C2=O)C1	8.5	10.4	
COC(=O)[C@H](Cc1ccccc1)N1C(=O)CC(=O)N(C2CCCC2)C1=O	> 100	> 100	
C[C@@H](C1CCCCC1)N1C(=O)CC(=O)N(CCc2cccc(Cl)c2)C1=O	> 100	4.3	
C[C@H]1[C@H](N2C(=O)CC(=O)N(CCc3cccc(Cl)c3)C2=O)C[C@@H]2C[C@H]1C2(C)C	> 100	> 100	
O=C1CC(=O)N(C2CC3CCC2C3)C(=O)N1CCc1cc(C(F)(F)F)cc(C(F)(F)F)c1 (mixture of isomers)	3.8	1.8	
O=C1CC(=O)N(C2CCCC2)C(=O)N1Cc1cccc(Cl)c1	46.7	43	
C[C@@H]1CCC[C@@H]1N1C(=O)CC(=O)N(CCc2ccc(Cl)cc2)C1=O	5.1	3.1	
CCOC(=O)[C@@H]1CCC[C@@H]1N1C(=O)CC(=O)N(CCc2cccc(Cl)c2)C1=O	12.6	12	
C[C@H]1[C@H](N2C(=O)CC(=O)N(CCc3ccc(Cl)cc3)C2=O)C[C@@H]2C[C@H]1C2(C)C	> 100	18	
O=C1CC(=O)N(C2CCc3ccccc32)C(=O)N1C1CCCC1 (stereo not drawn)	24.8	19.9	
O=C1CC(=O)N([C@H]2CCC[C@@H]2O)C(=O)N1CCc1cccc(Cl)c1	> 100	> 100	
CCC1CCC(N2C(=O)CC(=O)N(CCc3cccc(Cl)c3)C2=O)C1 (stereo not drawn)	15	7.3	
CC1(C)CCC(N2C(=O)CC(=O)N(CCc3ccc(Cl)cc3)C2=O)C1 (stereo not drawn)	26	3.7	
O=C1CC(=O)N(C2CCCC2)C(=O)N1c1cccc(C(F)(F)F)c1	> 100	> 100	
O=C1CC(=O)N(C[C@H]2CCCO2)C(=O)N1CCc1cccc(Cl)c1	41	> 100	
C[C@H](c1cccc2ccccc12)N1C(=O)CC(=O)N(CCc2cccc(Cl)c2)C1=O	10	10.8	
CC(CN1C(=O)CC(=O)N(C2CC3CCC2C3)C1=O)c1ccc(Cl)cc1 (racemic)	8	3.4	
CC1CCC(N2C(=O)CC(=O)N(CCc3cccc(Cl)c3)C2=O)CC1 (stereo not drawn)	46	35	
O=C1CC(=O)N(C2CCCC2)C(=O)N1CC1(c2ccc(Cl)cc2)CC1	> 100	7.3	
COc1ccc(CCN(C)CCCC(C#N)(c2ccc(OC)c(OC)c2)C(C)C)cc1OC (stereo not drawn)			< 2
C[C@H](c1cccc2ccccc12)N1C(=O)CC(=O)N(C2CCCC2)C1=O	6.15	4.6	
CCC1CCC(N2C(=O)CC(=O)N(CCc3ccc(Cl)cc3)C2=O)C1 (racemic)	29	6.7	
O=C(OCc1ccccc1)N1CC[C@H](N2C(=O)CC(=O)N(CCc3cccc(Cl)c3)C2=O)C1	33.9	50.3	
